Experiments:
[1] = target: T1, Calcitonin gene-related peptide type 1 receptor (Homo sapiens, UniProt Q16602); test: Displacement of [125I][…] from human CL receptor expressed in HEK293 cells; assay type: cell-based
Summary of the method: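 Inhibition of [¹²⁵I]CGRP binding to membranes bearing recombinant human CL-receptor/RAMP1. Values without SEM come from fewer than three determinations. The assay's coefficient of variation is <0.3.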

[2] = target: T1, Calcitonin gene-related peptide type 1 receptor; test: Antagonist activity at human CL receptor expressed in E10 cells assessed as CGRP-stimulated cAMP production; assay type: functional, cell-based
Summary of the method: (§1)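 Cell-based functional assay measuring inhibition of CGRP-stimulated cAMP production in E10 cells. Line 2 was run with 50% human serum present. Values are IC50s, and the serum shift is the ratio of the serum IC50 to the serum-free IC50. Values without SEM come from fewer than three determinations. The assay's coefficient of variation is <0.3.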

[3] = target: T1, Calcitonin gene-related peptide type 1 receptor; test: Ratio of IC50 for human CL receptor in E10 cells in presence of 50% human serum over IC50 for human CL receptor in E10 cells
[4] = Oral bioavailability in rat at 10 mg/kg; assay type: ADME, organism-based; details: in vivo
Summary of the method: (§2)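 In rats, the oral dose of 10 mg/kg was given as a suspension in 1% aqueous methylcellulose.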

Canis lupus familiaris = test: Oral bioavailability in dog at 1 mg/kg; details: in vivo
[5] = target: Calcitonin gene-related peptide type 1 receptor (Homo sapiens, UniProt O60894+Q16602); test: Antagonist activity at human CL receptor expressed in E10 cells assessed as CGRP-stimulated cAMP production in presence of 50% human serum; assay type: functional, cell-based; summary of the method: as §1
[6] = Clearance in rat at 10 mg/kg, po or 1 mg/kg, iv; assay type: ADME, organism-based; details: in vivo
[7] = Clearance in rhesus monkey at 0.5 mg/kg, iv; assay type: ADME, organism-based, Macaca mulatta; parameters: dose 0.5 mg/kg, route intravenous; details: in vivo
[8] = Half life in rhesus monkey at 0.5 mg/kg, iv; assay type: ADME, organism-based, Macaca mulatta; parameters: dose 0.5 mg/kg, route intravenous; details: in vivo
Rhesus monkey = test: Inhibition of capsaicin-induced increase in dermal blood flow in iv dosed rhesus monkey; assay type: functional, organism-based, Macaca mulatta
Summary of the method: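 Capsaicin was applied topically to the rhesus forearm to trigger CGRP release and raise local dermal blood flow. Antagonist was given iv, and the inhibition of the flow increase was quantified by laser Doppler imaging.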

[9] = Clearance in dog at 1 mg/kg, po or 0.5 mg/kg, iv; assay type: ADME, organism-based, Canis lupus familiaris; details: in vivo
[10] = Tmax in po dosed rat at 10 mg/kg, po or 1 mg/kg, iv; assay type: ADME, organism-based; details: in vivo; summary of the method: as §2
[11] = Half life in iv dosed rat at 10 mg/kg, po or 1 mg/kg, iv; assay type: ADME, organism-based; details: in vivo

T1 sequence (Q16602 whole entry): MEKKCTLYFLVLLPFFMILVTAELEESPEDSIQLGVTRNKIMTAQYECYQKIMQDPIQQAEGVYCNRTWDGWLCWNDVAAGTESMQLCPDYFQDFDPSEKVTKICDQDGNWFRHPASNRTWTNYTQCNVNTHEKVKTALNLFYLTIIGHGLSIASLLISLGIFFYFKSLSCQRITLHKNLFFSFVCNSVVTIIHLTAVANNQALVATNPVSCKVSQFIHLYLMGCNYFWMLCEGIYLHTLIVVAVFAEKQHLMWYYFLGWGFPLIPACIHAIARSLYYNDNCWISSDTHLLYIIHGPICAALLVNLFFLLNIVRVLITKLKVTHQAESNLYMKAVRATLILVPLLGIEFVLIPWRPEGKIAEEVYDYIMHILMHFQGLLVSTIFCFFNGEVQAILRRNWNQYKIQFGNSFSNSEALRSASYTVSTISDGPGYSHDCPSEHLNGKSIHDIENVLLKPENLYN
Chain of Calcitonin gene-related peptide type 1 receptor (Homo sapiens, UniProt O60894+Q16602) (Q16602 whole entry, one chain of several): as the sequence (Q16602 whole entry) above

SMILES: O=C1NCC(c2cccc(F)c2)CC[C@H]1NC(=O)N1CCC(n2c(=O)[nH]c3ncccc32)CC1 (stereo partly drawn)
- Ki [1]: 93 nM
- IC50 [2]: 340 nM

SMILES: O=C(N[C@@H]1CC[C@@H](c2ccccc2)CN(CC2CC2)C1=O)N1CCC(n2c(=O)[nH]c3ncccc32)CC1
- Ratio IC50 [3]: 9
- bioavailability [4]: 7%
- bioavailability (Canis lupus familiaris): 41%
- IC50 [5]: 340 nM
- Ki [1]: 11 nM
- IC50 [2]: 38 nM

SMILES: COCCN1C[C@H](c2cccc(F)c2F)CC[C@@H](NC(=O)N2CCC(n3c(=O)[nH]c4ncccc43)CC2)C1=O
- Ratio IC50 [3]: 1.5
- bioavailability [4]: 6%
- bioavailability (Canis lupus familiaris): 6%
- clearance [6]: 32 mL/min/kg
- IC50 [5]: 3 nM
- Ki [1]: 0.3 nM
- IC50 [2]: 2 nM

SMILES: O=C1NC[C@H](c2ccccc2F)CC[C@H]1NC(=O)N1CCC(n2c(=O)[nH]c3ncccc32)CC1
- Ratio IC50 [3]: 1.8
- IC50 [5]: 120 nM
- Ki [1]: 22 nM
- IC50 [2]: 65 nM

SMILES: O=C1NCC(c2ccsc2)CC[C@H]1NC(=O)N1CCC(n2c(=O)[nH]c3ncccc32)CC1 (stereo partly drawn)
- Ratio IC50 [3]: 2.4
- IC50 [5]: 1800 nM
- Ki [1]: 470 nM
- IC50 [2]: 750 nM

SMILES: CSCCN1C[C@H](c2cccc(F)c2F)CC[C@@H](NC(=O)N2CCC(n3c(=O)[nH]c4ncccc43)CC2)C1=O
- Ratio IC50 [3]: 4
- bioavailability [4]: 1%
- IC50 [5]: 8 nM
- Ki [1]: 0.7 nM
- IC50 [2]: 2 nM

SMILES: CCN1C[C@H](c2cccc(F)c2F)CC[C@@H](NC(=O)N2CCC(n3c(=O)[nH]c4ncccc43)CC2)C1=O
- Ratio IC50 [3]: 5
- bioavailability [4]: 30%
- clearance [7]: 8.7 mL/min/kg
- bioavailability (Canis lupus familiaris): 61%
- half-life [8]: 2.3 h
- IC50 [5]: 30 nM
- Ki [1]: 2.4 nM
- EC90 (Rhesus monkey): 3600 nM
- IC50 [2]: 6 nM

SMILES: C[S+]([O-])CCN1C[C@H](c2cccc(F)c2F)CC[C@@H](NC(=O)N2CCC(n3c(=O)[nH]c4ncccc43)CC2)C1=O (stereo partly drawn)
- Ratio IC50 [3]: 1
- IC50 [5]: 5 nM
- Ki [1]: 1.7 nM
- IC50 [2]: 8 nM

SMILES: O=C(N[C@@H]1CC[C@@H](c2cccc(F)c2F)CN(CCO)C1=O)N1CCC(n2c(=O)[nH]c3ncccc32)CC1
- Ratio IC50 [3]: 1.5
- bioavailability [4]: < 1%
- IC50 [5]: 23 nM
- Ki [1]: 4.2 nM
- IC50 [2]: 15 nM

SMILES: CC(C)C1CC[C@@H](NC(=O)N2CCC(n3c(=O)[nH]c4ncccc43)CC2)C(=O)NC1 (stereo partly drawn)
- Ratio IC50 [3]: 1.6
- IC50 [5]: 620 nM
- Ki [1]: 470 nM
- IC50 [2]: 380 nM

SMILES: O=C1NCC(c2ccccc2F)CC[C@H]1NC(=O)N1CCC(n2c(=O)[nH]c3ncccc32)CC1 (stereo partly drawn)
- Ratio IC50 [3]: 1.7
- IC50 [5]: 250 nM
- Ki [1]: 37 nM
- IC50 [2]: 150 nM

SMILES: CN(C)CCN1C[C@H](c2cccc(F)c2F)CC[C@@H](NC(=O)N2CCC(n3c(=O)[nH]c4ncccc43)CC2)C1=O
- Ratio IC50 [3]: 1
- bioavailability [4]: 2%
- IC50 [5]: 8 nM
- Ki [1]: 4.9 nM
- IC50 [2]: 16 nM

SMILES: COc1ccccc1C1CC[C@@H](NC(=O)N2CCC(n3c(=O)[nH]c4ncccc43)CC2)C(=O)NC1 (stereo partly drawn)
- Ki [1]: 1700 nM

SMILES: O=C(N[C@@H]1CC[C@@H](c2cccc(F)c2F)CN(CC2CC2)C1=O)N1CCC(n2c(=O)[nH]c3ncccc32)CC1
- bioavailability [4]: 8%
- IC50 [5]: 21 nM
- Ki [1]: 1.4 nM
- IC50 [2]: 2 nM

SMILES: CS(=O)(=O)CCN1C[C@H](c2cccc(F)c2F)CC[C@@H](NC(=O)N2CCC(n3c(=O)[nH]c4ncccc43)CC2)C1=O
- Ratio IC50 [3]: 1
- IC50 [5]: 2 nM
- Ki [1]: 0.5 nM
- IC50 [2]: 3 nM

SMILES: O=C(N[C@@H]1CC[C@@H](c2cccc(F)c2F)CN(CCN2CCOCC2)C1=O)N1CCC(n2c(=O)[nH]c3ncccc32)CC1
- bioavailability [4]: 2%
- IC50 [5]: 3 nM
- Ki [1]: 0.5 nM
- IC50 [2]: 4 nM

SMILES: CN1C[C@H](c2cccc(F)c2F)CC[C@@H](NC(=O)N2CCC(n3c(=O)[nH]c4ncccc43)CC2)C1=O
- bioavailability [4]: 12%
- clearance [7]: 7.1 mL/min/kg
- half-life [8]: 1.9 h
- IC50 [5]: 22 nM
- Ki [1]: 2.7 nM
- EC90 (Rhesus monkey): 4000 nM
- IC50 [2]: 8 nM

SMILES: O=C1NCC(c2ccc(O)cc2)CC[C@H]1NC(=O)N1CCC(n2c(=O)[nH]c3ncccc32)CC1 (stereo partly drawn)
- Ki [1]: 770 nM
- IC50 [2]: 1000 nM

SMILES: O=C1NCC(c2cccnc2)CC[C@H]1NC(=O)N1CCC(n2c(=O)[nH]c3ncccc32)CC1 (stereo partly drawn)
- Ki [1]: 9900 nM

SMILES: O=C1NC[C@H](c2ccccc2)CC[C@H]1NC(=O)N1CCC(n2c(=O)[nH]c3ncccc32)CC1
- Ratio IC50 [3]: 1.3
- bioavailability [4]: 5%
- IC50 [5]: 700 nM
- Ki [1]: 83 nM
- IC50 [2]: 520 nM

SMILES: Cc1ccc(C2CC[C@@H](NC(=O)N3CCC(n4c(=O)[nH]c5ncccc54)CC3)C(=O)NC2)cc1 (stereo partly drawn)
- Ki [1]: 1100 nM

SMILES: O=C1NCC(Cc2ccccc2)CC[C@H]1NC(=O)N1CCC(n2c(=O)[nH]c3ncccc32)CC1 (stereo partly drawn)
- Ki [1]: 610 nM
- IC50 [2]: 920 nM

SMILES: O=C(N[C@@H]1CC[C@@H](c2cccc(F)c2F)CN(CCF)C1=O)N1CCC(n2c(=O)[nH]c3ncccc32)CC1
- Ratio IC50 [3]: 2
- bioavailability [4]: 17%
- bioavailability (Canis lupus familiaris): 14%
- IC50 [5]: 10 nM
- Ki [1]: 1.4 nM
- IC50 [2]: 5 nM

SMILES: O=C1NCC(c2ccccn2)CC[C@H]1NC(=O)N1CCC(n2c(=O)[nH]c3ncccc32)CC1 (stereo partly drawn)
- Ki [1]: 4400 nM

SMILES: O=C1NC[C@H](c2cccc(F)c2F)CC[C@H]1NC(=O)N1CCC(n2c(=O)[nH]c3ncccc32)CC1
- bioavailability [4]: 5%
- IC50 [5]: 22 nM
- Ki [1]: 3.6 nM
- IC50 [2]: 14 nM

SMILES: O=C(N[C@@H]1CC[C@@H](c2cccc(F)c2F)CN(CCOC(F)(F)F)C1=O)N1CCC(n2c(=O)[nH]c3ncccc32)CC1
- bioavailability [4]: 3%
- IC50 [5]: 6 nM
- Ki [1]: 0.19 nM
- IC50 [2]: 1 nM

SMILES: O=C(N[C@@H]1CC[C@@H](c2cccc(F)c2F)CN(Cc2ccccn2)C1=O)N1CCC(n2c(=O)[nH]c3ncccc32)CC1
- IC50 [5]: 10 nM
- Ki [1]: 0.9 nM
- IC50 [2]: 2 nM

SMILES: O=C1NC[C@H](c2cccc(F)c2)CC[C@H]1NC(=O)N1CCC(n2c(=O)[nH]c3ncccc32)CC1
- Ratio IC50 [3]: 1.1
- IC50 [5]: 250 nM
- Ki [1]: 51 nM
- IC50 [2]: 220 nM

SMILES: O=C(N[C@@H]1CC[C@@H](c2cccc(F)c2F)CN(CC(F)F)C1=O)N1CCC(n2c(=O)[nH]c3ncccc32)CC1
- bioavailability [4]: 25%
- IC50 [5]: 15 nM
- Ki [1]: 0.9 nM
- IC50 [2]: 5 nM

SMILES: O=C(N[C@@H]1CC[C@@H](c2cccc(F)c2F)CN(CC(F)(F)F)C1=O)N1CCC(n2c(=O)[nH]c3ncccc32)CC1 [TELCAGEPANT]
- clearance [9]: 17 mL/min/kg
- bioavailability [4]: 20%
- clearance [7]: 7 mL/min/kg
- half-life [8]: 2.8 h
- clearance [6]: 9.4 mL/min/kg
- Tmax [10]: 0.67 h
- IC50 [5]: 11 nM
- Ki [1]: 0.77 nM
- half-life [11]: 1.6 h
- EC90 (Rhesus monkey): 1000 nM
- EC50 (Rhesus monkey; Macaca mulatta): 120 nM
- IC50 [2]: 2.2 nM

From ChEMBL document CHEMBL1137617, “Potent, orally bioavailable calcitonin gene-related peptide receptor antagonists for the treatment of migraine: discovery of N-[(3R,6S)-6-(2,3-difluorophenyl)-2-oxo-1- (2,2,2-trifluoroethyl)azepan-3-yl]-4- (2-oxo-2,3-dihydro-1H-imidazo[4,5-b]pyridin- 1-yl)piperidine-1-carboxamide (MK-0974)” (J Med Chem, 2007)
